For 40 compounds, viability results are on record in PubChem BioAssay.

As usually defined, the viability is a read-out of living cells in per cent, often relative to untreated cells.

The source made the active and inactive calls.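 How the source made its calls, unless noted: active means viability at or below 10% of carrier control in both of two separate runs; inconclusive means viability at or below 10% in only one of the two runs; inactive means the rest.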

A short description of the first test: SK-BR-3 cell growth inhibitors, pilot screen, 24 h, human (AID 572).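 Further: compound exposure lasted between 18 and 24 h rather than exactly 24 h; 100% = carrier-treated control wells.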 The conditions noted are these: SK-BR-3 viability, CellTiter-Glo luminescence, at 10 µM, stronger effect = lower value. For orientation: In ATP-based viability assays light output follows the ATP content of the culture.
With `CCOC(=O)C(NC(C)=O)(NS(=O)(=O)c1ccccc1)C(F)(F)F` (stereo not given), the viability was 122% (inactive).

As to `N#Cc1c(/N=C/c2ccco2)sc2c1CCC2`, the viability was 99% (inactive).

Consider `c1ccc(-c2noc(C34CC5CC(CC(C5)C3)C4)n2)nc1`, for which the viability was 130% (inactive).

Regarding `COc1cc(S(=O)(=O)N2CCOCC2)ccc1NC(=O)COC(=O)C12CC3CC(CC(C3)C1)C2`, the viability is 92% (inactive).

Turning to `Cc1cc(C)n(-c2nc3c(c(=O)n(Cc4ccc(Cl)c(Cl)c4)c(=O)n3C)n2C)n1`, the viability is 103% (inactive).

With `O=C(CCN1C(=O)COc2ccccc21)NCCCN1CCN(c2ccccc2F)CC1`, the viability is 105% (inactive).

As to `CC(=O)c1cc(F)c(N2CCN(C(=O)Cc3ccccc3)CC2)cc1C`, the viability is 96.5% (inactive).

For `COc1ccc(-n2nnnc2-c2cccc(OC)c2)cc1`, the viability was 102% (inactive).

On to `COc1ccc(OC)c(Nc2cc(-c3ccccc3)nc(N)n2)c1`, for which the viability was 72% (inactive).

On to `Cc1ccc(-c2csc3ncn(-n4c(C)ccc4C)c(=O)c23)o1`, for which the viability is 96% (inactive).

Consider `O=C(CN1C(=O)CCSc2ccccc21)Nc1ccccc1`, for which the viability is 113% (inactive).

Regarding `CC(=O)Nc1ccc(S(=O)(=O)Nc2nc3ccccc3nc2N2CCCC2)cc1`, the viability was 99.5% (inactive).

With `CC(=O)c1cnc2cc(-c3ccccc3)nn2c1C`, the viability was 91.5% (inactive).

Regarding `Nc1cc(C(=O)O)ccc1Nc1ccc(F)c(F)c1`, the viability was 88% (inactive).

As to `O=C(NCc1cccnc1)c1cn(CCc2ccccc2)nn1`, the viability was 99.5% (inactive).

On to `COc1ccc(-n2c(SCc3ccc(C#N)cc3)nnc2-c2ccccn2)cc1`, for which the viability is 82.5% (inactive).

In the case of `CC(C)(C)OC(=O)N1CCC(C(=O)N2CCCCCC2)CC1`, the viability is 94% (inactive).

Take `CC(NO)C(C)(C)NO` (stereo not given): the viability is 92% (inactive).

With `CCn1c(=O)cc(OCC(=O)Nc2cc(C)ccn2)c2ccccc21`, the viability is 80% (inactive).

Regarding `CCC(=O)N1CCc2cc(S(=O)(=O)CCC(=O)Nc3ccc(C)c(F)c3)ccc21`, the viability is 100% (inactive).

Take `CCN(CC)S(=O)(=O)N1CCC(C(=O)NC2CCCc3ccccc32)CC1` (stereo not given): the viability is 78% (inactive).

Regarding `O=C(CN1C(=O)c2cccc3cccc1c23)N1CCN(c2ccccc2)CC1`, the viability was 100% (inactive).

With `CC(C)CCn1c(=O)c2ccccc2n2c(CN(C)Cc3ccccc3)nnc12`, the viability was 83.5% (inactive).

Consider `C=CCn1c(SCC(=O)NC23CC4CC(CC(C4)C2)C3)nc(O)cc1=O`, for which the viability was 138% (inactive).

As to `Nc1nnc(C(=O)c2ccccc2N)s1`, the viability is 108% (inactive).

As to `COc1ccc(CCNC(=O)C2CC(=O)N(c3ccccc3)C2)cc1OC` (stereo not given), the viability is 124% (inactive).

As for `O=C(NCc1nnc(SCC(=O)N2CCCCCC2)o1)c1ccco1`, the viability is 104% (inactive).

In the case of `COc1ccc(CNc2nc(NCc3ccc(OC)cc3)n(S(C)(=O)=O)n2)cc1`, the viability was 104% (inactive).

Take `CCCCc1c(O)nc(SCCN(C)C)n(-c2ccccc2)c1=O`: the viability was 93.5% (inactive).

Consider `COc1ccc(C(=O)OC(COc2ccccc2)Cn2ccnc2)cc1` (stereo not given), for which the viability was 83% (inactive).

Take `O=S1(=O)CC(N2CCOCC2)c2ccccc21` (stereo not given): the viability was 95% (inactive).

With `CN(C)C(=O)N1CCCC(C(=O)NCc2ccccc2)C1` (stereo not given), the viability is 89% (inactive).

Regarding `O=C(NCc1ccco1)c1cnc2n(c1=O)CCS2`, the viability was 101% (inactive).

As to `C#CC(CO)N(CCN(Cc1ccccc1)C(C#C)CO)Cc1ccccc1` (stereo not given), the viability is 107% (inactive).

Take `COC(=O)c1ccccc1NC(=O)C1CC(=O)N(c2ccc(F)cc2)C1` (stereo not given): the viability is 121% (inactive).

As for `Cc1noc(NS(=O)(=O)c2ccc(N3C(=O)c4ccccc4C3=O)cc2)c1C`, the viability was 116% (inactive).

Take `CCn1c(SCC(=O)c2ccc(F)cc2)nnc1-c1ccoc1C`: the viability is 104% (inactive).

As to `CCC(C)(C(=O)NC1CCCCC1)N(Cc1ccco1)C(=O)c1ccc2c(c1)OCO2` (stereo not given), the viability is 92.5% (inactive).

As to `CC(=O)c1cc(C#N)c(SCC(=O)OC(C)C)nc1C`, the viability is 102% (inactive).

With `CCOC(=O)c1c(C)[nH]c(C=Nc2ccccc2)c1O`, the viability was 94% (inactive).

A short description of a further test: HUVEC growth inhibition – cell-based, human, primary screen (AID 575;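 active means viability at or below 30% in both replicate assays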;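 further: 100% = median of untreated cell wells with 0.1% DMSO on each plate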). As to conditions: HUVEC proliferation, CellTiter-Glo luminescence, 72 h; at 10 µM; stronger effect = lower value. The gist of the method:
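material = primary HUVEC, no more than 12 passages | input = 1250 cells per well | controls = vehicle and MePR control wells | measured by = CTG luminescence | times = 72 h compound incubation | format = collagen-coated 384-well format | read-out = % viability vs DMSO wells | doses = single 10 µM dose, 0.1% DMSO, from 5x medium stock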
As to `CCOC(=O)C(NC(C)=O)(NS(=O)(=O)c1ccccc1)C(F)(F)F` (stereo not given), the viability is 101% (inactive).

`N#Cc1c(/N=C/c2ccco2)sc2c1CCC2`: the viability was 85.2% (inactive).

As for `c1ccc(-c2noc(C34CC5CC(CC(C5)C3)C4)n2)nc1`, the viability is 94.8% (inactive).

As to `COc1cc(S(=O)(=O)N2CCOCC2)ccc1NC(=O)COC(=O)C12CC3CC(CC(C3)C1)C2`, the viability is 87.2% (inactive).

`Cc1cc(C)n(-c2nc3c(c(=O)n(Cc4ccc(Cl)c(Cl)c4)c(=O)n3C)n2C)n1`: the viability was 93% (inactive).

`O=C(CCN1C(=O)COc2ccccc21)NCCCN1CCN(c2ccccc2F)CC1`: the viability was 90.6% (inactive).

For the compound `CC(=O)c1cc(F)c(N2CCN(C(=O)Cc3ccccc3)CC2)cc1C`, the viability was 107% (inactive).

As to `COc1ccc(-n2nnnc2-c2cccc(OC)c2)cc1`, the viability was 45.3% (inactive).

Turning to `COc1ccc(OC)c(Nc2cc(-c3ccccc3)nc(N)n2)c1`, the viability is 34.2% (inactive).

For `Cc1ccc(-c2csc3ncn(-n4c(C)ccc4C)c(=O)c23)o1`, the viability was 88.7% (inactive).

Take `O=C(CN1C(=O)CCSc2ccccc21)Nc1ccccc1`: the viability was 111% (inactive).

Regarding `CC(=O)Nc1ccc(S(=O)(=O)Nc2nc3ccccc3nc2N2CCCC2)cc1`, the viability is 93.7% (inactive).

Regarding `CC(=O)c1cnc2cc(-c3ccccc3)nn2c1C`, the viability was 91.4% (inactive).

With `Nc1cc(C(=O)O)ccc1Nc1ccc(F)c(F)c1`, the viability was 89.2% (inactive).

For the compound `O=C(NCc1cccnc1)c1cn(CCc2ccccc2)nn1`, the viability was 130% (inactive).

In the case of `COc1ccc(-n2c(SCc3ccc(C#N)cc3)nnc2-c2ccccn2)cc1`, the viability is 120% (inactive).

As for `CC(C)(C)OC(=O)N1CCC(C(=O)N2CCCCCC2)CC1`, the viability is 102% (inactive).

On to `CC(NO)C(C)(C)NO` (stereo not given), for which the viability is 92.3% (inactive).

As for `CCn1c(=O)cc(OCC(=O)Nc2cc(C)ccn2)c2ccccc21`, the viability is 73.9% (inactive).

For the compound `CCC(=O)N1CCc2cc(S(=O)(=O)CCC(=O)Nc3ccc(C)c(F)c3)ccc21`, the viability was 91.6% (inactive).

Regarding `CCN(CC)S(=O)(=O)N1CCC(C(=O)NC2CCCc3ccccc32)CC1` (stereo not given), the viability was 108% (inactive).

In the case of `O=C(CN1C(=O)c2cccc3cccc1c23)N1CCN(c2ccccc2)CC1`, the viability is 111% (inactive).

In the case of `CC(C)CCn1c(=O)c2ccccc2n2c(CN(C)Cc3ccccc3)nnc12`, the viability is 70.3% (inactive).

With `C=CCn1c(SCC(=O)NC23CC4CC(CC(C4)C2)C3)nc(O)cc1=O`, the viability was 91.4% (inactive).

Consider `Nc1nnc(C(=O)c2ccccc2N)s1`, for which the viability is 102% (inactive).

`COc1ccc(CCNC(=O)C2CC(=O)N(c3ccccc3)C2)cc1OC` (stereo not given): the viability was 89.7% (inactive).

In the case of `O=C(NCc1nnc(SCC(=O)N2CCCCCC2)o1)c1ccco1`, the viability is 101% (inactive).

Regarding `COc1ccc(CNc2nc(NCc3ccc(OC)cc3)n(S(C)(=O)=O)n2)cc1`, the viability was 92.6% (inactive).

Consider `CCCCc1c(O)nc(SCCN(C)C)n(-c2ccccc2)c1=O`, for which the viability is 99.5% (inactive).

In the case of `COc1ccc(C(=O)OC(COc2ccccc2)Cn2ccnc2)cc1` (stereo not given), the viability was 79.6% (inactive).

As to `O=S1(=O)CC(N2CCOCC2)c2ccccc21` (stereo not given), the viability is 92.2% (inactive).

Consider `CN(C)C(=O)N1CCCC(C(=O)NCc2ccccc2)C1` (stereo not given), for which the viability was 102% (inactive).

In the case of `O=C(NCc1ccco1)c1cnc2n(c1=O)CCS2`, the viability was 91.3% (inactive).

Regarding `C#CC(CO)N(CCN(Cc1ccccc1)C(C#C)CO)Cc1ccccc1` (stereo not given), the viability is 79.4% (inactive).

Take `COC(=O)c1ccccc1NC(=O)C1CC(=O)N(c2ccc(F)cc2)C1` (stereo not given): the viability is 108% (inactive).

As for `Cc1noc(NS(=O)(=O)c2ccc(N3C(=O)c4ccccc4C3=O)cc2)c1C`, the viability was 99.1% (inactive).

On to `CCn1c(SCC(=O)c2ccc(F)cc2)nnc1-c1ccoc1C`, for which the viability was 104% (inactive).

`CCC(C)(C(=O)NC1CCCCC1)N(Cc1ccco1)C(=O)c1ccc2c(c1)OCO2` (stereo not given): the viability is 82.3% (inactive).

`CC(=O)c1cc(C#N)c(SCC(=O)OC(C)C)nc1C`: the viability is 88% (inactive).

As for `CCOC(=O)c1c(C)[nH]c(C=Nc2ccccc2)c1O`, the viability is 106% (inactive).
